# High-throughput results from PubChem BioAssay.
# Lung fibro prol: blocks proliferation of human lung fibroblasts. LL 47 human lung fibroblast viability, ATP luminescence; active compounds read low. hit rate 1.1% among 85,000. AID 719. viability, % at 10 µM;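 active = viability at or below 50% in the single dose screen; inactive = viability above 50%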;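 also: compound exposure lasted 72 h before the ATP readout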
#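 test system = LL 47 human lung fibroblasts | amount = 1,150 fibroblasts seeded per well | medium = 15% FBS in IMEM | times = overnight cell rest, 72 h compound treatment at 37 °C | measured by = CellTiter-Glo luminescence measuring cellular ATP | read-out = viability percentage against median untreated-cell control | benchmarks = cell-only wells, no compound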
# bCat KO growth: beta-catenin-lacking colon tumor cell growth suppression; hit rate 1.5% among 140,000; HCT116 beta-catenin knockout viability, CellTiter-Glo, 60 h; active compounds read low; viability, % at 10 µM; AID 818;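 active = viability at or under a set limit, the compound median less 4 SD, cut at about 6% in these data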
# HUVEC prolif 384: blocks proliferation of human endothelial cells; HUVEC proliferation, CellTiter-Glo luminescence, 72 h; active compounds read low; viability, % at 10 µM (by protocol); hit rate 1.1% among 86,000; AID 648;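 active = viability at or below 30%; inactive = viability above 30%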
# PTK2B oligo ant: Pyk2 (human) oligomerization antagonism; Q14289; Q293 cells, Pyk2 FERM NanoBiT luminescence; active compounds read low; z-score (the deposit names both 25 µM and 10 µM); hit rate 0.83% among 99,000;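 active = Z-score of -3 or lower, scaled per plate to the spread of control and sample wells; inactive = z-score above -3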;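 also: negative z-score means lost luminescence so less FERM oligomerization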
# PTEN del growth: growth suppressors of cells with PTEN tumor suppressor deletion; HCT116 PTEN-null viability, CellTiter-Glo, 60 h; active compounds read low; viability, % at 10 µM; hit rate 1.2% among 140,000;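 active = viability at or below a set limit, 4 SD under the median of all tested compounds, cut at about 3.7% in these data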;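 also: PTEN knockout HCT116 line with beta catenin targeted HCT116 as companion control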
# H69AR growth 86K: growth inhibitors of human H69AR lung tumor cells. H69AR lung tumor viability, ATP luminescence, 72 h; active compounds read low. viability, % at 10 µM. hit rate 6% among 85,000;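 active = viability at or below 40%; inactive = viability above 40%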;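 also: multidrug resistant small cell line overexpressing MRP-1 efflux transporter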
# A number is an active result; 0 = inactive; - = no result shown. The sample as a whole holds a higher share of hits than the screen did.
SMILES,Lung fibro prol,bCat KO growth,HUVEC prolif 384,PTK2B oligo ant,PTEN del growth,H69AR growth 86K
CCc1ccccc1NC(=O)CN(C)C(=O)CSc1nc2cc(Cl)ccc2s1,-,0,-,-,0,-
O=C(CCN1CCC(c2ccccc2)C1)c1cccs1 (configuration not stated),-,0,-,0,2.8,-
COC(=O)C1=C(C)N=C2SC(C#N)=C(N)N2C1c1ccc(OCc2ccccc2)cc1 (configuration not stated),-,0,-,0,0,-
O=C(c1ccc(F)cc1)N1CCCCC(S(=O)(=O)c2ccccc2)C1=O (configuration not stated),-,0,-,-,0,-
O=C(COC(=O)c1n[nH]c2ccccc12)NC(=O)NC1CCCCC1,0,0,0,0,0,0
COc1ccccc1-c1nn2c(-c3ccccc3Cl)nnc2s1,0,-,0,-,-,0
Cc1c(C#N)c2ccccc2n1CC(=O)N1CCCc2ccccc21,0,0,0,0,0,32.0
Cn1ccnc1Sc1ccc(/C=N/NC(=O)c2ccccc2O)cc1[N+](=O)[O-],-,0,-,-,0,-
COc1nnc(-c2ccc(N3CCCCC3)c(NC(=O)C3CCCCC3)c2)c2ccccc12,0,0,0,0,0,8.7
Cc1ccc(-c2cc(C(F)F)nc(NCc3cccnc3)n2)cc1,0,0,0,-3.6,0,0
CC12C(=O)N(Cc3ccco3)C(=O)C1C1c3ccccc3C2c2ccccc21 (configuration not stated),0,0,0,0,0,0
COc1ccc(OC)c(NC(=O)c2c(NC(=O)CNCc3ccco3)sc3c2CCC3)c1,0,0,0,0,0,16.4
COc1ccc(C(=O)/C=C/c2ccccc2OC)c(OC(=O)c2ccc([N+](=O)[O-])cc2)c1,-,-,-,-3.3,-,-
C#CCOCCOCCOCCNc1nc(N2CCOCC2)nc(N2CCN(C(=O)Cn3cc(CC(C)O)nn3)CC2)n1 (configuration not stated),-,0,-,-,0,-
O=C(CSc1n[nH]c(-c2ccccc2)n1)c1ccc(O)c(O)c1,0,0,0,0,0,27
O=c1[nH]c2ccc(Br)cc2c(-c2ccccc2)c1N1CCOCC1,0,0,0,-,0,0
CC(C)c1nnc(N2C(=O)c3oc4ccccc4c(=O)c3C2c2ccco2)s1 (configuration not stated),-,0,-,0,0,-
CCOC(=O)CSc1nc2ccccc2c(=O)n1CCC(=O)NCCc1ccc(OC)c(OC)c1,0,3.2,0,0,3.2,0
O=C1c2[nH]nc(-c3ccccc3O)c2C(c2cccc(Cl)c2)N1CC1CCCO1 (configuration not stated),0,0,0,0,0,21.1
COc1ccc(OC(=O)c2cccc([N+](=O)[O-])c2)c(C(=O)/C=C/c2cccs2)c1,0,0,0,0,0,3.4
O=S(=O)(c1ccc(Br)cc1)N1CCCC1c1nc2ccccc2s1 (configuration not stated),-,0,-,0,0,-
O=C(NC(=S)N(CCCCO)C1CCCCC1)c1sc2ccccc2c1Cl,-,0,-,0,0,-
Cc1ccc(/C=C(/C#N)c2nc(CCN3C(=O)c4ccccc4C3=O)cs2)cc1,-,0,-,-3.16,0,-
Cc1c(-c2ccccc2)sc(N)c1C(=O)N1CCOCC1,0,0,0,0,0,0
CC(=O)Nc1ccc(-c2cc(NC(C)=O)n(-c3ccccc3)n2)cc1,0,0,0,0,0,0
SMILES,Lung fibro prol,bCat KO growth,HUVEC prolif 384,PTK2B oligo ant,PTEN del growth,H69AR growth 86K
CCCc1cc(-c2nc(N)ncc2-c2ccc3c(c2)OCCCO3)c(O)cc1OC,0,0,0,-3.1,0,28
O=C(COC(=O)CCc1nc2ccccc2c(=O)[nH]1)NC(=O)NC1CCCC1,-,0,-,-,0,-
CCCCN(NC(C)=O)c1nc(Cl)nc(NC(C)C)n1,0,0,0,0,0,0
COc1ccc(-c2cc(-c3cccs3)c(C#N)c(SCC(=O)NCc3ccccc3OC)n2)cc1,48.6,0,0,0,0,11.4
Cc1ccc2cc(C3C(C#N)=C(N)Oc4c3ccc3cccnc43)c(=O)[nH]c2c1 (configuration not stated),0,0,0,0,0,37
CCOc1cccc2cc(-c3cn4cc(C)ccc4n3)c(=O)oc12,24.2,1.1,0,0,1.3,-
CC(=O)C1=C(C)NC(C)=C(C(C)=O)C1c1ccc(-c2ccccc2Cl)o1,0,0,0,0,0,0
CC(C)N1C(=O)/C(=C\c2nc3ccccc3c(=O)[nH]2)c2ccccc21,-,0,-,-,0,-
O=c1ccc2cc3c([nH]c4ccc(Br)cc43)oc-2c1O,0,0,0,0,0,22.6
O=C(Nc1ccc(N2CCN(Cc3ccccc3)CC2)cc1)c1ncn[nH]1,0,0,0,0,0,0
Cc1c(C(=O)Nc2ccc3c(c2)OCO3)sc2ncn(CC(=O)N3CC(C)CC(C)C3)c(=O)c12 (configuration not stated),0,0,0,0,0,0
COc1ccc2oc(=O)c(-c3nnc(NCc4ccco4)s3)cc2c1,0,4.2,19.9,0,3.8,2.6
COc1ccc(S(=O)(=O)N2CCCN(S(=O)(=O)c3ccc(OC)c(C)c3)CC2)cc1C,0,0,0,0,0,32.9
COc1ccc(OC)c(S(=O)(=O)N(C)CC(=O)N2CCN(c3ccc(F)cc3)CC2)c1,18.5,0,0,0,0,0
Cc1ccc(NC(=O)CN(C)C(=O)COc2ccc(C(=O)c3ccc(F)cc3)cc2)cc1,-,0,-,-,0,-
CCN1CCN(CCCOc2ccc(-c3ccccc3)cc2)CC1,0,1.8,0,-,2.0,19
CCC(C)(C)n1nnnc1CN1CCc2ccccc21,0,0,0,0,0,0
Cc1cc(=O)[nH]c(N=N/C(=N/Nc2ccccc2C)c2ccccc2)n1,24.4,0,11.8,0,3.6,25.9
O=c1ccsn1Cc1ccccc1,8.6,1.3,0,0,0,1.3
O=[N+]([O-])c1ccc(Oc2cccc3cccnc23)c([N+](=O)[O-])c1,-,0,-,-,0,-
CCOCC(=O)Nc1nc2ccc(C)cc2s1,0,0,0,0,0,0
CN1C(=O)c2ccccc2Sc2ccc(NC(=O)NC3CC3)cc21,0,0,0,0,0,0
N#CC1=C(N)Oc2cc(N)ccc2C1C1CC=CCC1 (configuration not stated),0,0,0,0,0,29.1
COc1ccc(Cl)cc1NC(=O)NC(C)c1ccncc1 (configuration not stated),0,0,0,0,0,0
C=CCn1c(COc2ccccc2F)nnc1SCC(=O)c1c[nH]c2ccccc12,-,0,-,0,0,-
SMILES,Lung fibro prol,bCat KO growth,HUVEC prolif 384,PTK2B oligo ant,PTEN del growth,H69AR growth 86K
Oc1ccc(C2Nc3cccc4cccc(c34)N2)c(O)c1,0,0,0,0,0,17
O=C(Nc1nnc(COc2ccccc2)s1)C1CCN(S(=O)(=O)c2ccc(Cl)cc2)CC1,0,0,0,0,0,33
Cc1cc(F)ccc1S(=O)(=O)Nc1ccccc1C(=O)Nc1ccccc1-c1nc2ccccc2[nH]1,-,3.7,-,-,0,-
O=S(=O)(c1ccc(Br)cc1)N1CCN(c2cc(-c3ccccc3)nc3ncnn23)CC1,0,0,0,0,0,0
COC(=O)C1=C(C)N(c2cc(Cl)cc(Cl)c2)C(=O)C1,0,0,0,0,0,3.6
COc1ccc(NC(=O)C2CC(=O)N(C)C(=Nc3ccc4c(c3)OCO4)S2)cc1 (configuration not stated),0,0,0,0,0,30.0
